Rows were chosen to be rich in hits. Some 2.9% of all compounds tested hit in one or more screens of this group.
NALP3 yeast inh = NALP3 inhibition in yeast; AID 2825; inhibition, % at 10 µM; 0.39% of 330,000 active; Yeast reconstituted NLRP3/ASC/caspase-1, beta-gal luminescence, 24 h;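 active = inhibition of 50% or more; inactive = inhibition below 50%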;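 note: plate controls were induced DMSO wells for no effect and uninduced yeast grown without galactose for full effect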
IMP-1 inhibitor = blocks Pseudomonas aeruginosa IMP-1 metallo-beta-lactamase | purified IMP-1, nitrocefin hydrolysis, epi-absorbance fluorescence | inhibition, % at 5.6 µM | 0.45% of 290,000 active;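 active = inhibition above the mean plus 3 SD of all compounds in the same screening run, cut at about 4.5% in these data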;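 note: 0% = IMP-1 with DMSO and 100% = DMSO wells lacking enzyme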
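assay system = purified recombinant IMP-1 metallo-beta-lactamase enzyme | schedule = 15 min preincubation plus 25 min reaction at 25 °C | signal = Epi-absorbance fluorescence, 480 nm excitation, 530 nm emission | read-out basis = percent inhibition from optical density relative to buffer-blank wells | controls = IMP-1 with DMSO as 0%, enzyme-free DMSO as 100%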
NALP1 yeast inh = NALP1 inhibition | 0.61% of 280,000 active | inhibition, % at 10 µM | AID 2071 | S. cerevisiae NALP1/ASC/caspase-1 growth, X-gal OD620, 72 h; in the data active = inhibition mostly above about 24%, no sharp cut-off; inactive = mostly below about 32%
VIM-2 inh = blocks Pseudomonas aeruginosa VIM-2 metallo-beta-lactamase; purified VIM-2, nitrocefin hydrolysis, epi-absorbance fluorescence; AID 1527; inhibition, % at 5.6 µM; 0.89% of 290,000 active;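 active = inhibition above the mean of all tested compounds plus 3 SD, cutoff set per screening run, cut at about 7.5% in these data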;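 note: red hydrolysis product quenches plate fluorescence so inhibitors raise well fluorescence; 0% = enzyme with DMSO and 100% = DMSO without enzyme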
PolyA inhibitor = yeast polyadenylation inhibition. S. cerevisiae SKY197-pL101 polyadenylation reporter, beta-gal luminescence; efflux-impaired pdr1/pdr3 knockout yeast; score 100 = 6 SD above DMSO. activity score, % at 12 µM. 0.02% of 300,000 active. AID 1875;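 active = lowest replicate activity score at least 50, where 100 means six control SD above control mean; inconclusive = lowest score under 50 but half or more replicates reach 50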;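 note: yeast exposed to compound for 9 h at 30 °C; higher score means more reporter readthrough which indicates perturbed polyadenylation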
SUMO Mot1 rescue = inhibitors of SUMOylation pathway: yeast Mot1-301 growth rescue; S. cerevisiae Mot1-301 growth rescue, ATP luminescence, 38.5C; percent above DMSO median, 100 means doubled; growth rescue, % at 18.8 µM; 1% of 320,000 active;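 active = every valid replicate shows activation above 250% relative to neutral control wells; inactive = the rest, any valid replicate at or below 250%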;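 note: OY570 slx delta 5 strain wells were the positive control but not used for scaling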
Mot1 SUMO dose = inhibits SUMO pathway, affecting Mot1-301 yeast growth | shares compounds with SUMO Mot1 rescue | S. cerevisiae Mot1-301 galactose growth, ATP luminescence, 24 h; -100 = growth of slx-deleted rescue strain | growth activity, percent, % at 42 µM | 2,300 tested, under 10 active | AID 493004;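 active = Signal drops as the depositor expects, and the fitted half-maximal dose is no more than ten times the top valid tested dose; inconclusive = Poor fit, or a flat curve whose signal drops by 30% to 70%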;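 note: more negative values mean stronger growth rescue toward the control strain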
Active calls of the source: *; ? = inconclusive; nt = not tested or not shown; + = active, no number.

SMILES	NALP3 yeast inh	IMP-1 inhibitor	NALP1 yeast inh	VIM-2 inh	PolyA inhibitor	SUMO Mot1 rescue	Mot1 SUMO dose
COc1ccccc1CNC(=O)COC(=O)C1CCN(S(=O)(=O)c2ccccc2)CC1	8	nt	nt	nt	1	0	nt
C=CC[N+]1(CC#Cc2ccccc2)CCCC1	3	-4	6	-1	2	393*	0
CCSc1oc(-c2ccco2)nc1S(=O)(=O)c1ccc(F)cc1	6	-3	22	-2	19	1	nt
C=CCN(C(=O)c1csnn1)C(C(=O)NC1CCCC1)c1ccccc1 (stereo unspecified)	8	-3	-4	-2	10	1	nt
CCOC(=O)C1CCCN(C(=O)c2cc(-c3ccco3)nc3ccccc23)C1 (stereo unspecified)	-4	nt	nt	nt	nt	nt	nt
Cc1ccc(Nc2nc3c([nH]2)c(=O)n(C)c(=O)n3C)cc1	5	-3	28	0	22	6	nt
CCOc1cc(/C=N/NC(=O)C(=O)N/N=C/c2ccc(O)c(OCC)c2)ccc1O	20	-2	22	-2	-1	768*	-1
COc1ccccc1-c1nnc(SCC(=O)NC2CCS(=O)(=O)C2)n1N (stereo unspecified)	2	-2	-7	-2	-1	+	0
CCN(c1ccccc1)S(=O)(=O)c1cc2c3c(c1)CCN3C(=O)CC2	10	nt	nt	nt	-15	-4	nt
COc1ccc(OC)c(C2C(C(=O)c3cccs3)=C(O)C(=O)N2CCN2CCOCC2)c1 (stereo unspecified)	0	-1	1	2	0	-13	nt
COc1ccc(C(C)=O)cc1CN(c1ccccc1OC)S(=O)(=O)c1cccs1	4	-3	4	0	6	370*	0
CC(C)[C@H](NC(=O)N1CCn2c1nc1ccccc12)C(=O)NCc1ccccc1Cl	9	-2	31	-1	1	-1	nt
NC(Cc1ccc2nonc2c1)C(=O)O (stereo unspecified)	-1	-7	-14	-5	0	3	nt
CCCn1nc(C(=O)Nc2ccc3c(c2)OCCO3)c2ccccc2c1=O	27	nt	nt	nt	nt	5	nt
COc1ccccc1NC(=O)N1CCN(C(=O)Nc2ccccc2OC)CC1	4	0	nt	0	16	+	-1
Cc1ccc2cccc(OCc3nnc(SCC(=O)O)n3C)c2n1	4	-2	4	0	8	+	0
CCCn1c(N)c(N(CCOC)C(=O)c2ccc(N(C)S(=O)(=O)c3ccc(C)cc3)cc2)c(=O)[nH]c1=O	1	nt	nt	nt	30	136	nt
CCOC(=O)C1CCN(CC(O)COc2ccc(C(C)(C)C)cc2)CC1 (stereo unspecified)	28	-4	28	-4	-12	376*	0
Cc1ccc(-c2nc(CSCC(=O)Nc3cc(C)on3)c(C)o2)cc1	22	-3	5	2	-7	17	nt
COc1cc(/C=N/N2CCN(Cc3ccccc3)CC2)cc(OC)c1OC(C)=O	5	-6	nt	-1	2	-1	nt
C=CCN1C(=O)/C(=C\c2ccc(C)cc2)N=C1SCC(=O)NCCC	10	1	8	0	-13	+	0
COc1ccc(CNC(=O)CN(C(=O)c2csnn2)c2cccc(C(C)=O)c2)cc1	2	0	5	-2	-20	6	nt
COc1ccc(CCN2CC(C(=O)NCCCn3nc(C)cc3C)CCC2=O)cc1 (stereo unspecified)	-1	0	25	1	-11	1	nt
COc1ccc(NC(C)=O)cc1S(=O)(=O)N1CCN(Cc2cccs2)CC1	22	nt	nt	nt	nt	128	nt
COc1cc(COc2ccc3c(C)c(CC(=O)O)c(=O)oc3c2C)cc(OC)c1OC	8	0	22	0	3	628*	-1
COc1cccc(/C=C2\SC(N3CCC(C)CC3)=NC2=O)c1OC	3	-2	6	-1	2	615*	0
COc1ccc(NC(=O)CCCc2ccccc2)cc1OC	9	-2	18	-1	25	382*	0
Cc1cc(C)c(S(=O)(=O)NCC(c2cccnc2)N2CCN(Cc3ccccc3)CC2)c(C)c1 (stereo unspecified)	-5	0	32	0	16	524*	0
CN(C#N)c1nc(Cl)nc(Nc2cccc(Cl)c2)n1	10	-5	51	9.4*	-16	597*	0
COc1cc2c(cc1OC)CN(S(=O)(=O)c1cccc(F)c1)CC2	27	-1	15	-3	3	+	0

High-throughput results from PubChem BioAssay.
